Converted amounts (≈) assume the structure as drawn. The source made the active and inactive calls. The calls are words filed in the database; no cut-off is given here.
Legend:
Format in all cases: functional
Cavia porcellus [1] = organism: Cavia porcellus; assay: Tracheal relaxing activity expressed as minimum inhibitory concentration required to obtain a inhibitory response by more than 50%; NA denotes no activity at 30 ug/mL.
Method in brief: (§1)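 Tracheal relaxation was tested over several concentrations, each in duplicate. The value is the lowest concentration (µg/mL) giving more than 50% inhibition of the response.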

Cavia porcellus [2] = organism: Cavia porcellus; assay: Bronchodilatory activity in vitro by tracheal tone inhibition at 30 ug/mL in guinea pig tracheal muscle.; conditions: Muscle tissue
Method in brief: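 In vitro tracheal relaxation. Percent inhibition was recorded with 30 µg/mL test compound, each concentration assayed in duplicate. Inhibition above 50% was taken as pharmacologically significant.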

Cavia porcellus [3] = organism: Cavia porcellus; assay: Tracheal relaxing activity expressed as minimum inhibitory concentration required to obtain a inhibitory response by more than 50%; method in brief: as §1

SMILES | MIC (Cavia porcellus [1]) | inhibition at 30 µg/mL (Cavia porcellus [2]) [%] | MIC (Cavia porcellus [3]) [µg/mL]
Cc1nc2c(nc1C)N(CC(=O)O)S(=O)(=O)N=C2N | inactive | 13 | 
CCOC(=O)CN1c2ncc(C)nc2C(N)=NS1(=O)=O | inactive | 20 | 
CCCc1cnc2c(n1)C(N)=NS(=O)(=O)N2CC |  | 90 | 10 (≈ 37.1 µM)
CCc1nc2c(nc1C)N(CC)S(=O)(=O)N=C2N |  | 95 | 10 (≈ 37.1 µM)
CCN1c2nc(-c3ccccc3)c(-c3ccccc3)nc2C(N)=NS1(=O)=O | inactive | 24 | 
CCNC1=NS(=O)(=O)N(CC)c2ncc(-c3ccccc3)nc21 |  | 74 | 10 (≈ 30.2 µM)
CCOC(=O)CN1c2nc(-c3ccccc3)cnc2C(N)=NS1(=O)=O |  | 72 | 10 (≈ 27.7 µM)
CCN1c2nc(-c3ccccc3)c(Br)nc2C(N)=NS1(=O)=O |  | 63 | 30 (≈ 78.5 µM)
CCN1c2ncc(C(C)C)nc2C(N)=NS1(=O)=O |  | 57 | 30 (≈ 111 µM)
Cc1nc2c(nc1C)N(CCO)S(=O)(=O)N=C2N |  | 59 | 30 (≈ 111 µM)
CCCc1nc2c(nc1C)C(N)=NS(=O)(=O)N2CC | inactive | 34 | 
CCN1c2nccnc2C(N)=NS1(=O)=O | inactive | 13 | 
CCCCc1nc2c(nc1C)C(N)=NS(=O)(=O)N2C |  | 64 | 10 (≈ 35.3 µM)
CCN1c2nc(C(C)C)c(C)nc2C(N)=NS1(=O)=O |  | 55 | 30 (≈ 106 µM)
CCN1c2ncc(C(C)(C)C)nc2C(N)=NS1(=O)=O |  | 86 | 30 (≈ 106 µM)
CN1c2ncc(-c3ccccc3)nc2C(N)=NS1(=O)=O |  | 56 | 30 (≈ 104 µM)
CCN1c2nc(-c3ccccc3)c(C)nc2C(N)=NS1(=O)=O |  | 100 | 3 (≈ 9.45 µM)
Cc1nc2c(nc1-c1ccccc1)C(N1CCCC1)=NS(=O)(=O)N2C | inactive | 10 | 
CN1c2nc(-c3ccccc3)cnc2C(NN)=NS1(=O)=O |  | 81 | 10 (≈ 32.9 µM)
CCc1nc2c(nc1C)C(N)=NS(=O)(=O)N2CC | inactive | 0 | 
CCN1c2nc(C(C)C)c(C(C)C)nc2C(N)=NS1(=O)=O | inactive | 0 | 
CCN1c2nc(C)c(Br)nc2C(N)=NS1(=O)=O |  | 88 | 10 (≈ 31.2 µM)
CCc1nc2c(nc1C)C(NCCO)=NS(=O)(=O)N2CC | inactive | 41 | 
CCN1c2nc3c(nc2C(N)=NS1(=O)=O)CCCC3 |  | 82 | 10 (≈ 35.5 µM)
CCc1nc2c(nc1C)C(NCCN(C)C)=NS(=O)(=O)N2CC | inactive | 34 | 
CN1c2nccnc2C(N)=NS1(=O)=O | inactive | 22 | 

SMILES | MIC (Cavia porcellus [1]) | inhibition at 30 µg/mL (Cavia porcellus [2]) [%] | MIC (Cavia porcellus [3]) [µg/mL]
CCCN1c2nc(CC)c(C)nc2C(N)=NS1(=O)=O |  | 51 | 30 (≈ 106 µM)
CCN1c2ncc(-c3ccccc3)nc2C(N)=NS1(=O)=O | inactive | 20 | 
CCN1c2nc(-c3ccccc3)cnc2C(NCc2ccccc2)=NS1(=O)=O | inactive | 20 | 
CCN1c2ncc(C)nc2C(N)=NS1(=O)=O |  | 67 | 30 (≈ 124 µM)
CN1c2nc3c(nc2C(N)=NS1(=O)=O)CCCCC3 |  | 88 | 10 (≈ 35.5 µM)
CCNC1=NS(=O)(=O)N(CC)c2ncc(C)nc21 |  | 63 | 30 (≈ 111 µM)
CN1c2nc(-c3ccccc3)c(Cl)nc2C(N)=NS1(=O)=O |  | 86 | 30 (≈ 92.7 µM)
CCc1nc2c(nc1C)C(NN)=NS(=O)(=O)N2CC |  | 72 | 30 (≈ 106 µM)
CCN1c2nc(C)c(C)nc2C(N)=NS1(=O)=O |  | 33 | 
CN1c2nc(-c3ccccc3)cnc2C(NCCN)=NS1(=O)=O | inactive | 6 | 
CCc1cnc2c(n1)N(CC)S(=O)(=O)N=C2N |  | 80 | 30 (≈ 118 µM)
CCc1cnc2c(n1)C(N)=NS(=O)(=O)N2CC |  | 72 | 10 (≈ 39.2 µM)
Cn1c(=O)c2nc[nH]c2n(C)c1=O.O [THEOPHYLLINE] |  | 60 | 30
CCOC(=O)CN1c2nc(C)c(C)nc2C(N)=NS1(=O)=O | inactive | 15 | 
CCc1nc2c(nc1C)C(NC)=NS(=O)(=O)N2CC |  | 75 | 30 (≈ 106 µM)
CCCN1c2nc(C)c(C)nc2C(N)=NS1(=O)=O |  | 58 | 30 (≈ 111 µM)
Cc1cnc2c(n1)C(N)=NS(=O)(=O)N2C | inactive | 45 | 
CCc1nc2c(nc1CC)N(CC)S(=O)(=O)N=C2N | inactive | 0 | 
Cc1nc2c(nc1C)N(C)S(=O)(=O)N=C2NCc1ccccn1 | inactive | 31 | 
CCN1c2nc(C)cnc2C(N)=NS1(=O)=O | inactive | 42 | 
CCN1c2nc(-c3ccccc3)cnc2C(N)=NS1(=O)=O |  | 95 | 3 (≈ 9.89 µM)
Cc1nc2c(nc1C)N(C)S(=O)(=O)N=C2N |  | 92 | 3 (≈ 12.4 µM)
CCN1c2ncc(C)nc2C(NCc2ccccc2)=NS1(=O)=O | inactive | 27 | 
CCc1nc2c(nc1C)C(N)=NS(=O)(=O)N2C |  | 95 | 3 (≈ 11.8 µM)
CCN1c2nc(C)c(-c3ccccc3)nc2C(N)=NS1(=O)=O |  | 93 | 30 (≈ 94.5 µM)

From ChEMBL document CHEMBL1133507, “Novel bronchodilators: synthesis, transamination reactions, and pharmacology of a series of pyrazino[2,3-c][1,2,6]thiadiazine 2, 2-dioxides” (2000)
